# Experimental data from ChEMBL document CHEMBL2375244 (J Med Chem, 2013).
# Experiments:
# [1] = target: T1, CDK2/Cyclin A2 (Homo sapiens, UniProt P24941); test: Inhibition of human CDK2/Cyclin A2 using PKTPKKAKKL as substrate by PK/LDH spectrophotometric analysis; format: protein-complex assay
# [2] = Cytotoxicity against mouse TM4 cells after 72 hrs by MTT assay; format: functional, cell-based; conditions: TM4, 72 h
# Method in brief: (§1)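 Cells kept in RPMI or DMEM with 10% FBS at 37 °C, 5% CO₂ and allowed to attach overnight; 72 h with increasing inhibitor concentrations; then 1 mg/mL MTT for 3 h, DMSO solubilisation, OD read at 540 nm. Testis lines had culture conditions adapted to them. Dose-response in triplicate, 9 concentrations between 0.02 and 100 μM, averaged.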
# [3] = target: T1, CDK2/Cyclin A2; test: Inhibition of human CDK2/Cyclin A2 using PKTPKKAKKL as substrate by fluorescence assay; format: protein-complex assay
# [4] = Cytotoxicity against mouse GC-2 cells after 72 hrs by MTT assay; format: functional, cell-based; conditions: GC-2, 72 h; method in brief: as §1
# [5] = Cytotoxicity against mouse GC-1 cells after 72 hrs by MTT assay; format: functional, cell-based; conditions: GC-1, 72 h; method in brief: as §1
# [6] = test system: SW872; test: Cytotoxicity against human SW872 cells after 72 hrs by resazurin/resorufin-based fluorescence assay; format: functional, cell-based; conditions: SW872, 72 h
# [7] = test system: MCF7; test: Cytotoxicity against human MCF7 cells after 72 hrs by resazurin/resorufin-based fluorescence assay; format: functional, cell-based; conditions: MCF7, 72 h
# [8] = test system: SK-ES1; test: Cytotoxicity against human SK-ES-1 cells after 72 hrs by resazurin/resorufin-based fluorescence assay; format: functional, cell-based; conditions: SK-ES1, 72 h
# [9] = Cytotoxicity against human MDA-MB-436 cells after 72 hrs by resazurin/resorufin-based fluorescence assay; format: functional, cell-based; conditions: MDA-MB-436, 72 h
# [10] = test system: A673; test: Cytotoxicity against human A673 cells after 72 hrs by resazurin/resorufin-based fluorescence assay; format: functional, cell-based; conditions: A673, 72 h
# [11] = test system: MDA-MB-231; test: Cytotoxicity against human MDA-MB-231 cells after 72 hrs by resazurin/resorufin-based fluorescence assay; format: functional, cell-based; conditions: MDA-MB-231, 72 h
# [12] = Cytotoxicity against human NCI-H929 cells after 72 hrs by resazurin/resorufin-based fluorescence assay; format: functional, cell-based; conditions: NCI-H929, 72 h
# [13] = test system: SK-BR-3; test: Cytotoxicity against human SK-BR-3 cells after 72 hrs by resazurin/resorufin-based fluorescence assay; format: functional, cell-based; conditions: SK-BR-3, 72 h
# Method in brief: (§2)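 CellTiter-Blue viability: 1200 cells per well seeded, incubated overnight at 37 °C, 5% CO₂; drugs serially diluted 2:3 in medium, four replicate wells per concentration plus four diluent-only control wells; 72 h exposure; resazurin reduction to resorufin read by fluorescence (579 nm ex/584 nm em). IC50 is the average of three data sets, each using nine concentrations between 0.004 μM and 12.5 μM.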
# [14] = test system: HOS-TE85; test: Cytotoxicity against human MNNG-HOS cells after 72 hrs by resazurin/resorufin-based fluorescence assay; format: functional, cell-based; conditions: HOS-TE85, 72 h
# [15] = Cytotoxicity against human RPMI18226 cells after 72 hrs by resazurin/resorufin-based fluorescence assay; format: functional, cell-based; conditions: RPMI18226, 72 h
# [16] = test system: T47D; test: Cytotoxicity against human T47D cells after 72 hrs by resazurin/resorufin-based fluorescence assay; format: functional, cell-based
# [17] = test system: U-266; test: Cytotoxicity against human U266 cells after 72 hrs by resazurin/resorufin-based fluorescence assay; format: functional, cell-based; conditions: U-266, 72 h
# [18] = test system: BT-549; test: Cytotoxicity against human BT549 cells after 72 hrs by resazurin/resorufin-based fluorescence assay; format: functional, cell-based; conditions: BT-549, 72 h; method in brief: as §2
# [19] = test system: SK-UT-1; test: Cytotoxicity against human SK-UT-1 cells after 72 hrs by resazurin/resorufin-based fluorescence assay; format: functional, cell-based; conditions: SK-UT-1, 72 h
# [20] = test system: MDA-MB-468; test: Cytotoxicity against human MDA-MB-468 cells after 72 hrs by MTT assay; format: functional, cell-based; conditions: MDA-MB-468, 72 h; method in brief: as §1
compound,measurement,setting,value
CCCNc1nc(N)c(C(=O)c2ccccc2)s1,IC50,[1],8.9 µM
Nc1nc(Nc2ccccc2)sc1C(=O)c1cccnc1,IC50,[2],5.5 µM
same,IC50,[3],0.65 µM
same,IC50,[4],9.5 µM
same,IC50,[5],5.9 µM
Nc1nc(NC2CCNCC2)sc1C(=O)c1cccnc1,IC50,[1],43 µM
COc1cccc(C(=O)c2sc(Nc3ccccc3)nc2N)c1,IC50,[1],3.1 µM
Nc1nc(Nc2ccc(S(N)(=O)=O)cc2)sc1C(=O)c1ccccc1,IC50,[2],9.1 µM
same,IC50,[3],0.13 µM
same,IC50,[4],6.1 µM
same,IC50,[5],17 µM
Nc1ccc(C(=O)c2sc(Nc3ccc(S(N)(=O)=O)cc3)nc2N)cc1,IC50,[1],8.8 µM
Nc1cccc(C(=O)c2sc(Nc3ccc(S(N)(=O)=O)cc3)nc2N)c1,IC50,[6],> 10 µM
same,IC50,[7],> 10 µM
same,IC50,[8],9.8 µM
same,IC50,[9],> 10 µM
same,IC50,[10],8.8 µM
same,IC50,[11],> 10 µM
same,IC50,[3],0.07 µM
same,IC50,[12],6.8 µM
same,IC50,[13],4.1 µM
same,IC50,[14],> 10 µM
same,IC50,[15],> 10 µM
same,IC50,[16],5.8 µM
same,IC50,[17],5.5 µM
same,IC50,[18],> 10 µM
same,IC50,[19],> 10 µM
Cc1ccccc1C(=O)c1sc(Nc2ccc(S(N)(=O)=O)cc2)nc1N,IC50,[1],4.8 µM
Nc1nc(NC2CCCCC2)sc1C(=O)c1ccccc1,IC50,[2],9.3 µM
same,IC50,[4],8.2 µM
same,IC50,[1],1.3 µM
same,IC50,[5],9.2 µM
Nc1nc(Nc2ccc(S(N)(=O)=O)cc2)sc1C(=O)c1cccc(Cl)c1,IC50,[1],15 µM
CC(C)Nc1nc(N)c(C(=O)c2ccccc2)s1,IC50,[1],2 µM
C=CCNc1nc(N)c(C(=O)c2ccc(OC)cc2)s1,IC50,[1],35 µM
Nc1nc(Nc2ccccc2)sc1C(=O)c1ccccc1,IC50,[2],12 µM
same,IC50,[3],0.93 µM
same,IC50,[4],11 µM
same,IC50,[5],11 µM
Nc1nc(Nc2ccc(S(N)(=O)=O)cc2)sc1C(=O)C1CCCCC1,IC50,[1],3.5 µM
C=CCNc1nc(N)c(C(=O)c2ccccc2)s1,IC50,[1],15 µM
C=CCNc1nc(N)c(C(=O)c2cccnc2)s1,IC50,[1],3.1 µM
C=CCNc1nc(N)c(C(C)=O)s1,IC50,[1],> 100 µM
Nc1nc(NC2CCCCC2)sc1C(=O)c1cccnc1,IC50,[3],0.38 µM
same,IC50,[20],3.1 µM
CC(C)(C)OC(=O)N1CCC(Nc2nc(N)c(C(=O)c3cccnc3)s2)CC1,IC50,[1],3.5 µM
Nc1nc(Nc2ccc(C(=O)O)cc2)sc1C(=O)c1cccnc1,IC50,[1],4 µM
Nc1nc(Nc2ccccc2)sc1C(=O)c1cc(C(F)(F)F)cc(C(F)(F)F)c1,IC50,[1],> 100 µM
CC(C)(C)Nc1nc(N)c(C(=O)c2ccccc2)s1,IC50,[1],> 100 µM
C=CCNc1nc(N)c(C(=O)c2ccccn2)s1,IC50,[1],33 µM
NC(=O)c1sc(Nc2ccccc2)nc1N,IC50,[2],> 60 µM
same,IC50,[4],> 60 µM
same,IC50,[1],> 100 µM
same,IC50,[5],> 60 µM
Nc1nc(Nc2ccc(S(N)(=O)=O)cc2)sc1C(=O)c1cccc(C(F)(F)F)c1,IC50,[3],0.57 µM
Nc1nc(Nc2ccc(S(N)(=O)=O)cc2)sc1C(=O)c1cccc([N+](=O)[O-])c1,IC50,[2],4 µM
same,IC50,[3],0.07 µM
same,IC50,[4],20 µM
same,IC50,[5],22 µM
C=CCNc1nc(N)c(C(=O)c2ccc3ccccc3c2)s1,IC50,[1],5 µM
Nc1nc(Nc2ccccc2)sc1C(=O)c1cccc([N+](=O)[O-])c1,IC50,[1],2.2 µM
C=C(C)CNc1nc(N)c(C(=O)c2ccccc2)s1,IC50,[1],15 µM
Nc1nc(Nc2ccc(C(F)(F)F)cc2)sc1C(=O)c1ccccc1,IC50,[1],> 100 µM
CN(C)/C=C/C(=O)c1sc(Nc2ccc(S(N)(=O)=O)cc2)nc1N,IC50,[1],> 100 µM
CCNc1nc(N)c(C(=O)c2ccccc2)s1,IC50,[1],17 µM
Nc1nc(Nc2ccc(S(N)(=O)=O)cc2)sc1C(=O)c1cccc(O)c1,IC50,[1],1.5 µM
COc1ccc(C(=O)c2sc(Nc3ccc(S(N)(=O)=O)cc3)nc2N)cc1,IC50,[1],17 µM
C=CCNc1nc(N)c(C(=O)c2ccc(Cl)cc2)s1,IC50,[1],> 100 µM
C=CCNc1nc(N)c(C(=O)c2cccc([N+](=O)[O-])c2)s1,IC50,[1],2.9 µM
C=CCNc1nc(N)c(C(=O)c2ccc(F)cc2)s1,IC50,[1],> 100 µM
Nc1nc(Nc2ccccc2)sc1C(=O)c1cccc(C(F)(F)F)c1,IC50,[1],> 100 µM
NC(=O)c1ccc(Nc2nc(N)c(C(=O)c3cccnc3)s2)cc1,IC50,[3],0.2 µM
Nc1nc(Nc2ccccc2)sc1C(=O)c1ccc2ccccc2c1,IC50,[1],> 100 µM
Nc1nc(Nc2cccc(F)c2)sc1C(=O)c1ccccc1,IC50,[1],5.7 µM
COc1cccc(C(=O)c2sc(Nc3ccc(S(N)(=O)=O)cc3)nc2N)c1,IC50,[3],0.1 µM
Nc1nc(Nc2ccc(S(N)(=O)=O)cc2)sc1C(=O)c1cc(C(F)(F)F)cc(C(F)(F)F)c1,IC50,[1],25 µM
C=CCNc1nc(N)c(C(=O)c2ccncc2)s1,IC50,[1],49 µM
COC(=O)c1ccccc1C(=O)c1sc(Nc2ccc(S(N)(=O)=O)cc2)nc1N,IC50,[1],32 µM
Nc1nc(Nc2cccc(S(N)(=O)=O)c2)sc1C(=O)c1cccnc1,IC50,[1],7.8 µM
NC(=O)c1sc(Nc2ccc(S(N)(=O)=O)cc2)nc1N,IC50,[1],4.8 µM
C=CCNc1nc(N)c(C(=O)c2ccc(Cl)s2)s1,IC50,[1],12 µM
C=CCNc1nc(N)c(C(=O)c2ccc(C)cc2)s1,IC50,[1],37 µM
C=CCNc1nc(N)c(C(=O)Nc2cc(C)no2)s1,IC50,[1],> 100 µM
C=CCNc1nc(N)c(C(=O)c2ccc([N+](=O)[O-])cc2)s1,IC50,[1],41 µM
CC(=O)c1sc(Nc2ccccc2)nc1N,IC50,[1],> 100 µM
Nc1nc(Nc2ccccc2)sc1C(=O)c1ccc(F)cc1,IC50,[2],14 µM
same,IC50,[4],17 µM
same,IC50,[1],1.4 µM
same,IC50,[5],16 µM
Nc1nc(Nc2ccc(S(N)(=O)=O)cc2)sc1C(=O)c1ccc(S(N)(=O)=O)cc1,IC50,[6],> 10 µM
same,IC50,[7],> 10 µM
same,IC50,[8],> 10 µM
same,IC50,[9],> 10 µM
same,IC50,[10],> 10 µM
same,IC50,[11],> 10 µM
same,IC50,[3],0.07 µM
same,IC50,[12],> 10 µM
same,IC50,[13],> 10 µM
same,IC50,[14],> 10 µM
same,IC50,[15],> 10 µM
same,IC50,[16],8.7 µM
same,IC50,[17],7.2 µM
same,IC50,[18],> 10 µM
same,IC50,[19],> 10 µM
Nc1nc(Nc2ccccc2)sc1C(=O)c1cccc(Cl)c1,IC50,[1],99 µM
Nc1nc(Nc2ccccc2)sc1C(=O)c1cccc(F)c1,IC50,[2],5.1 µM
same,IC50,[4],4.1 µM
same,IC50,[1],1.6 µM
same,IC50,[5],3.6 µM
C=CCNc1nc(N)c(C(=O)C(C)(C)C)s1,IC50,[1],> 100 µM
N#Cc1ccc(Nc2nc(N)c(C(=O)c3cccnc3)s2)cc1,IC50,[1],2.8 µM
CNc1nc(N)c(C(=O)c2ccccc2)s1,IC50,[1],95 µM
CC(C)Nc1nc(N)c(C(=O)c2cccnc2)s1,IC50,[3],0.52 µM
Nc1nc(Nc2ccc(S(N)(=O)=O)cc2)sc1C(=O)c1ccc([N+](=O)[O-])cc1,IC50,[1],7.4 µM
CCOC(=O)c1sc(Nc2ccccc2)nc1N,IC50,[1],> 100 µM
